Assay outcomes deposited in PubChem by several laboratories.
F508del corr: F508del CFTR correction, initial screen, CFBE line, single point. 350,000 tested, 0.36% active. AID 720511, 2013. activity (quench increase), % at 7.58 µM. CFBE cells, YFP halide quenching; stimulated with forskolin plus potentiator P3; % fluorescence drop versus neutral controls;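 active = mean added fluorescence quench of at least 8% versus neutral control, with both replicates also reaching 8%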;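 note: cells transiently co-express mutant CFTR-F508del with the halide-sensitive YFP; corrector assay measuring rescue of mutant channel to the surface after 24 h compound exposure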
Scp-1 inhibitor: Scp-1 phosphatase inhibitors, primary screen, biochemical, colorimetric, uHTS. Carboxy-terminal domain RNA polymerase II polypeptide A small phosphatase 1 (Homo …. Recombinant Scp1, phosphopeptide, malachite green phosphate absorbance. inhibition, % at 20 µM. 340,000 tested, 0.88% active. AID 493091, 2011;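 active = inhibition above about 50% at 20 µM, limit read from the data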;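 note: plate controls were DMSO wells with enzyme for no effect and wells lacking enzyme for full effect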
Target sequence (Q9GZU7 76-261 limits assumed): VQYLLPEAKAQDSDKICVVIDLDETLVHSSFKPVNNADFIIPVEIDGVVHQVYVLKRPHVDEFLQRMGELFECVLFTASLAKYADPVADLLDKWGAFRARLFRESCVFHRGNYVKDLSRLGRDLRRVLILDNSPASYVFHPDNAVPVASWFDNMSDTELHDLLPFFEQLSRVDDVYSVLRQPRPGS
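System: SCP-1 catalytic domain; Reagent: Phospho 17-mer peptide substrate; Doses: one concentration, 20 µM, with 1.0% DMSO; Incubation: 45 min room-temperature reaction, 5 min colour, 30 min stabiliser; Signal: Phosphate-binding colour reagent, absorbance read at 630 nm.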
LMPTP inh: LMPTP phosphatase inhibitors, primary screen, biochemical, fluorescence intensity, uHTS. Low molecular weight phosphotyrosine protein phosphatase (Homo sapiens), P24666. recombinant LMPTP-A, OMFP fluorogenic substrate. inhibition, % at 20 µM. 360,000 tested, 0.22% active;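 active = compounds that cut the enzyme signal by at least half of the control window in the single-dose screen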;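 note: plate controls were DMSO wells with enzyme plus substrate for no effect and substrate without enzyme for full effect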
Target sequence (P24666 whole entry, looked up): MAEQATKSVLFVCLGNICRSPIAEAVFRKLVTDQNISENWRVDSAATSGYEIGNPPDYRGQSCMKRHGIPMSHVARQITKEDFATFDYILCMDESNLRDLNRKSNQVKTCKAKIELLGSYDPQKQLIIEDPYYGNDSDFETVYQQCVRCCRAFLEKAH
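Test system: LMPTP-A phosphatase enzyme; input: 0.625 nM LMPTP-A final; reagent: OMFP substrate, 400 µM final; compound dosing: 20 µM single dose, 3% DMSO; incubation: 50 min dark incubation at room temperature; measured by: endpoint fluorescence intensity from OMFP dephosphorylation; measure: % inhibition relative to no-enzyme and uninhibited control wells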
STEP block: STEP phosphatase inhibitors, primary screen, biochemical, fluorescence intensity, uHTS; 360,000 tested, 0.25% active; inhibition, % at 20 µM; recombinant STEP, OMFP fluorogenic substrate;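 active = inhibition at 20 µM, scaled per plate between control wells, above about 37%, limit read from the data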;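 note: 0% = DMSO with enzyme and substrate and 100% = substrate only without enzyme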
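material = STEP tyrosine phosphatase | reagent = fluorogenic phosphatase substrate OMFP at 25 µM final | doses = single compound dose of 20 µM, 1% DMSO final | schedule = 20 min reaction, room temperature, in the dark | measured by = fluorescence, 480/540 nm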
SUMO1 PPI mod: modulators of SUMO1 protein-protein interactions, primary screen, biochemical, uHTS; Small ubiquitin-related modifier 1 (Homo sapiens), P63165; SUMO1 binding to a labelled peptide, TR-FRET, 1 h; inhibition, % at 20 µM; 360,000 tested, 0.33% active; in the data active = inhibition above about 37%
Target sequence (P63165 whole entry, looked up): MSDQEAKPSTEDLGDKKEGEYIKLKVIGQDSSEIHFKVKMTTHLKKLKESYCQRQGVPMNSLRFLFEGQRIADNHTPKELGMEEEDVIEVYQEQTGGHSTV
DNMT1 inh: human DNMT1 methyltransferase inhibitors, primary screen, biochemical, molecular beacon, fluorescence, HinP1I cleavage, uHTS; DNA (cytosine-5)-methyltransferase 1 (Homo sapiens), P26358; 360,000 tested, 0.83% active; inhibition (reported as % activation of signal), % at 10 µM; in the data active = inhibition above about 50%
Starred values were filed as active, the others as inactive; x = not tested or not shown. Most compounds without a hit are left out; they make up all but 1.6% or so of the library.

SMILES	F508del corr	Scp-1 inhibitor	LMPTP inh	STEP block	SUMO1 PPI mod	DNMT1 inh
O=C1Nc2ccc(Br)cc2/C1=N\N=C\C1=C(N2CCOCC2)C(=C/c2ccccc2)/CC1	0	64*	3	8	-18	-20
O=C(N/N=C/c1ccc(O)cc1)c1[nH]c2ccc(Br)cc2c1-c1ccccc1	10.0*	4	2	1	-2	-17
COc1cccc(/C=C2/SC(=O)N(C)C2=O)c1OCc1ccc(C(=O)O)cc1	3	-6	0	1	-18	1
N#Cc1cc(Sc2ccccn2)c(Sc2ccccn2)cc1C#N	x	2	1	0	-8	-1
CO[C@@H]1CN(C)C(=O)c2cc(NC(=O)c3cc(C)on3)ccc2OC[C@@H](C)N(CC2CC2)C[C@@H]1C	-2	x	x	x	x	x
CN1C(=O)S/C(=C/c2ccc(OCc3cccc(C(=O)O)c3)cc2)C1=O	-1	52*	4	2	-14	1
O=C(C1CCCC1)N1CC2(C1)[C@@H](c1ccccc1)[C@@H](CO)N2Cc1cncnc1	-1	x	x	x	x	x
Cc1cccc(C)c1NC(=O)CSCC(=O)c1ccc(O)c(O)c1	x	-2	48*	-2	-2	1
CCCn1c(=O)c2sccc2n2c(CCCC(=O)NCc3cccnc3)nnc12	-3	-6	-1	-3	4	1
N#Cc1cc(Sc2ccccn2)c([N+](=O)[O-])cc1C#N	13*	39	18	1	-1	-2
COc1cc2c(C#N)c(N3CCc4ccccc4C3)nc(N)c2c(N)n1	x	5	4	6	47*	25
Cc1noc(C)c1NC(=O)N(C)C[C@H]1OCCCC[C@@H](C)Oc2ccc(NC(=O)c3ccncc3)cc2C(=O)N([C@@H](C)CO)C[C@H]1C	0	x	x	x	x	x
C[C@@H]1CN([C@H](C)CO)C(=O)c2cc(NC(=O)CCCCCC(=O)Nc3ccccc3N)ccc2O[C@@H]1CN(C)S(=O)(=O)c1ccc(F)cc1	2	x	x	x	x	x
COc1ccc(OC)c(C2CC(c3ccccc3)=NN2C(=S)Nc2ccccc2)c1 (stereo unspecified)	11*	1	3	2	-11	-1
COc1ccc2oc(C(=O)N3CCN(C(=O)c4ccco4)CC3)c(C)c2c1	14*	-8	0	-1	0	-2
C[C@H](CO)N1C[C@H](C)[C@H](CN(C)C)Oc2ccc(NC(=O)Nc3ccccc3)cc2C1=O	0	x	x	x	x	x
O=C(NN=C1CCCC1)c1[nH]c2ccc(Cl)cc2c1-c1ccccc1	14*	-4	4	2	2	-9
N=C1C(c2nc3ccccc3s2)=C(O)CN1NC(=O)c1ccccc1[N+](=O)[O-]	2	16	7	2	1	12
COc1ccc(NC(=O)Nc2ccc3c(c2)C(=O)N([C@H](C)CO)C[C@@H](C)[C@@H](CN(C)Cc2ccc4c(c2)OCO4)OCCCC[C@@H](C)O3)cc1	2	x	x	x	x	x
Cn1cnc(S(=O)(=O)N[C@H]2CC[C@@H](CC(=O)Nc3ccc(-c4ccccc4)cc3)O[C@H]2CO)c1	-1	x	x	x	x	x
CC(=O)NNC(=O)c1[nH]c2ccc(Cl)cc2c1-c1ccccc1	-1	-23	0	-5	-7	-1
O=C(c1ccccc1)N1CC[C@@H]2[C@H]1c1cc(C#CC3CCCCC3)ccc1N[C@@H]2CO	-1	x	x	x	x	x
N=C(N)c1ccc(N=Nc2c(O)ccc3c2[nH]c2ccccc23)cc1	-1	10	23	17	129*	51*
O=C(c1cn(-c2ccccc2)nc1-c1ccccc1)N1CCN(c2ccccn2)CC1	-1	-6	0	0	-1	-2
Cc1noc(C)c1S(=O)(=O)N(C)C[C@@H]1Oc2ccc(NC(=O)CCC(F)(F)F)cc2CC(=O)N([C@H](C)CO)C[C@@H]1C	1	x	x	x	x	x
Cc1ccc(-c2nn(-c3ccccc3)cc2C(=O)N2CCN(c3ccccn3)CC2)cc1	15*	4	0	-2	0	0
